Measured values: ChEMBL document CHEMBL4038305, “Benzoxaborole Antimalarial Agents. Part 5. Lead Optimization of Novel Amide Pyrazinyloxy Benzoxaboroles and Identification of a Preclinical Candidate” (J Med Chem, 2017)
pIC50: −log10 of the molar value.

Experiments:
Plasmodium berghei [1] = test: Antimalarial activity against Plasmodium berghei infected in Swiss Webster mouse assessed as mouse survival rate at 33 mg/kg administered once daily via oral gavage for 4 consecutive days beginning 1 hr after infection measured on day 6 post infection relative to control; assay type: functional
Summary of the method: (§1)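 P. berghei-infected erythrocytes taken from a previously infected mouse were injected intraperitoneally. Oral dosing, once daily for 4 consecutive days, began 1 h after infection, in polyethylene glycol 300/propylene glycol/water (55/25/20 by weight). Chloroquine at 30 mg/kg was the positive control, with a vehicle-only group. Percent survival was recorded daily from day 4 to day 20.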

Plasmodium berghei [2] = test: Antimalarial activity against Plasmodium berghei infected in Swiss Webster mouse assessed as mouse survival rate at 100 mg/kg administered once daily via oral gavage for 4 consecutive days beginning 1 hr after infection measured on day 6 post infection relative to control; assay type: functional
Summary of the method: (§2)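 Mice given an intraperitoneal injection of P. berghei-infected erythrocytes taken from a previously infected animal. Oral dosing once daily for 4 consecutive days, starting 1 h after infection. Vehicle: polyethylene glycol 300/propylene glycol/water (weight ratio 55/25/20). Percent survival recorded daily from day 4 to day 20. Chloroquine 30 mg/kg and vehicle-only groups served as controls.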

Plasmodium berghei [3] = test: Antimalarial activity against Plasmodium berghei infected in Swiss Webster mouse assessed as mouse survival rate at 100 mg/kg administered once daily via oral gavage for 4 consecutive days beginning 1 hr after infection measured on day 12 post infection relative to control; assay type: functional; summary of the method: as §2
Plasmodium berghei [4] = test: Antimalarial activity against Plasmodium berghei infected in Swiss Webster mouse assessed as mouse survival rate at 100 mg/kg administered once daily via oral gavage for 4 consecutive days beginning 1 hr after infection measured on day 13 post infection relative to control; assay type: functional; summary of the method: as §2
Plasmodium berghei [5] = test: Antimalarial activity against Plasmodium berghei infected in Swiss Webster mouse assessed as mouse survival rate at 33 mg/kg administered once daily via oral gavage for 4 consecutive days beginning 1 hr after infection measured on day 9 post infection relative to control; assay type: functional; summary of the method: as §1
Plasmodium berghei [6] = test: Antimalarial activity against Plasmodium berghei infected in Swiss Webster mouse assessed as mouse survival rate at 100 mg/kg administered once daily via oral gavage for 4 consecutive days beginning 1 hr after infection measured on day 5 post infection relative to control; assay type: functional; summary of the method: as §2
Plasmodium berghei [7] = test: Antimalarial activity against Plasmodium berghei infected in Swiss Webster mouse assessed as mouse survival rate at 3.7 mg/kg administered once daily via oral gavage for 4 consecutive days beginning 1 hr after infection measured on day 6 post infection relative to control; assay type: functional; summary of the method: as §1
Plasmodium berghei [8] = test: Antimalarial activity against Plasmodium berghei infected in Swiss Webster mouse assessed as mouse survival rate at 33 mg/kg administered once daily via oral gavage for 4 consecutive days beginning 1 hr after infection measured on day 12 post infection relative to control; assay type: functional; summary of the method: as §1
Plasmodium berghei [9] = test: Antimalarial activity against Plasmodium berghei infected in Swiss Webster mouse assessed as mouse survival rate at 11 mg/kg administered once daily via oral gavage for 4 consecutive days beginning 1 hr after infection measured on day 5 post infection relative to control; assay type: functional; summary of the method: as §1
Plasmodium berghei [10] = test: Antimalarial activity against Plasmodium berghei infected in Swiss Webster mouse assessed as mouse survival rate at 33 mg/kg administered once daily via oral gavage for 4 consecutive days beginning 1 hr after infection measured on day 14 post infection relative to control; assay type: functional; summary of the method: as §1
Plasmodium berghei [11] = test: Antimalarial activity against Plasmodium berghei infected in Swiss Webster mouse assessed as mouse survival rate administered once daily via oral gavage for 4 consecutive days beginning 1 hr after infection measured on day 4 post infection; assay type: functional; summary of the method: as §2
Plasmodium berghei [12] = test: Antimalarial activity against Plasmodium berghei infected in Swiss Webster mouse assessed as mouse survival rate at 100 mg/kg administered once daily via oral gavage for 4 consecutive days beginning 1 hr after infection measured on day 11 post infection relative to control; assay type: functional; summary of the method: as §2
Plasmodium berghei [13] = test: Antimalarial activity against Plasmodium berghei infected in Swiss Webster mouse assessed as mouse survival rate at 100 mg/kg administered once daily via oral gavage for 4 consecutive days beginning 1 hr after infection measured on day 9 post infection relative to control; assay type: functional; summary of the method: as §2
Plasmodium berghei [14] = test: Antimalarial activity against Plasmodium berghei infected in Swiss Webster mouse assessed as mouse survival rate at 3.7 mg/kg administered once daily via oral gavage for 4 consecutive days beginning 1 hr after infection measured on day 4 post infection relative to control; assay type: functional; summary of the method: as §1
Plasmodium berghei [15] = test: Antimalarial activity against Plasmodium berghei infected in Swiss Webster mouse assessed as mouse survival rate at 33 mg/kg administered once daily via oral gavage for 4 consecutive days beginning 1 hr after infection measured on day 4 post infection relative to control; assay type: functional; summary of the method: as §1
Plasmodium berghei [16] = test: Antimalarial activity against Plasmodium berghei infected in Swiss Webster mouse assessed as mouse survival rate at 33 mg/kg administered once daily via oral gavage for 4 consecutive days beginning 1 hr after infection measured on day 5 post infection relative to control; assay type: functional; summary of the method: as §1
Plasmodium berghei [17] = test: Antimalarial activity against Plasmodium berghei infected in Swiss Webster mouse assessed as mouse survival rate at 1.2 mg/kg administered once daily via oral gavage for 4 consecutive days beginning 1 hr after infection measured on day 5 post infection relative to control; assay type: functional; summary of the method: as §2
Plasmodium berghei [18] = test: Antimalarial activity against Plasmodium berghei infected in Swiss Webster mouse assessed as mouse survival rate at 100 mg/kg administered once daily via oral gavage for 4 consecutive days beginning 1 hr after infection measured on day 7 post infection relative to control; assay type: functional; summary of the method: as §2
Plasmodium berghei [19] = test: Antimalarial activity against Plasmodium berghei infected in Swiss Webster mouse assessed as mouse survival rate at 33 mg/kg administered once daily via oral gavage for 4 consecutive days beginning 1 hr after infection measured on day 13 post infection relative to control; assay type: functional; summary of the method: as §1
Plasmodium berghei [20] = test: Antimalarial activity against Plasmodium berghei infected in Swiss Webster mouse assessed as mouse survival rate at 0.4 mg/kg administered once daily via oral gavage for 4 consecutive days beginning 1 hr after infection measured on day 7 post infection relative to control; assay type: functional; summary of the method: as §2
Plasmodium berghei [21] = test: Antimalarial activity against Plasmodium berghei infected in Swiss Webster mouse assessed as mouse survival rate at 100 mg/kg administered once daily via oral gavage for 4 consecutive days beginning 1 hr after infection measured on day 14 post infection relative to control; assay type: functional; summary of the method: as §2
Plasmodium berghei [22] = test: Antimalarial activity against Plasmodium berghei infected in Swiss Webster mouse assessed as mouse survival rate at 11 mg/kg administered once daily via oral gavage for 4 consecutive days beginning 1 hr after infection measured on day 6 post infection relative to control; assay type: functional; summary of the method: as §1
Plasmodium berghei [23] = test: Antimalarial activity against Plasmodium berghei infected in Swiss Webster mouse assessed as mouse survival rate at 11 mg/kg administered once daily via oral gavage for 4 consecutive days beginning 1 hr after infection measured on day 4 post infection relative to control; assay type: functional; summary of the method: as §1
Plasmodium berghei [24] = test: Antimalarial activity against Plasmodium berghei infected in Swiss Webster mouse assessed as mouse survival rate at 33 mg/kg administered once daily via oral gavage for 4 consecutive days beginning 1 hr after infection measured on day 7 post infection relative to control; assay type: functional; summary of the method: as §1
Plasmodium berghei [25] = test: Antimalarial activity against Plasmodium berghei infected in Swiss Webster mouse assessed as mouse survival rate at 0.1 mg/kg administered once daily via oral gavage for 4 consecutive days beginning 1 hr after infection measured on day 7 post infection relative to control; assay type: functional; summary of the method: as §2
Plasmodium falciparum = test: Antimalarial activity against chloroquine-resistant Plasmodium falciparum W2 infected in human erythrocytes after 48 hrs by YOYO-1 dye based flow cytometric analysis; assay type: functional, cell-based; details: W2, 48 h
Summary of the method: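 P. falciparum W2 cultures were exposed to the compound for 48 h, with artemisinin and chloroquine as reference controls. IC50 was taken from two independent replicates.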

Plasmodium berghei [26] = test: Antimalarial activity against Plasmodium berghei infected in Swiss Webster mouse assessed as mouse survival rate at 11 mg/kg administered once daily via oral gavage for 4 consecutive days beginning 1 hr after infection measured on day 8 post infection relative to control; assay type: functional; summary of the method: as §1

SMILES | survival at 33 mg/kg (Plasmodium berghei [1]) | survival at 100 mg/kg (Plasmodium berghei [2]) | survival at 100 mg/kg (Plasmodium berghei [3]) | survival at 100 mg/kg (Plasmodium berghei [4]) | survival at 33 mg/kg (Plasmodium berghei [5]) | survival at 100 mg/kg (Plasmodium berghei [6]) | survival at 3.7 mg/kg (Plasmodium berghei [7]) | survival at 33 mg/kg (Plasmodium berghei [8]) | survival at 11 mg/kg (Plasmodium berghei [9]) | survival at 33 mg/kg (Plasmodium berghei [10]) | ED90 (Plasmodium berghei [11]) | survival at 100 mg/kg (Plasmodium berghei [12]) | survival at 100 mg/kg (Plasmodium berghei [13]) | survival at 3.7 mg/kg (Plasmodium berghei [14]) | survival at 33 mg/kg (Plasmodium berghei [15]) | survival at 33 mg/kg (Plasmodium berghei [16]) | survival at 1.2 mg/kg (Plasmodium berghei [17]) | survival at 100 mg/kg (Plasmodium berghei [18]) | survival at 33 mg/kg (Plasmodium berghei [19]) | survival at 0.4 mg/kg (Plasmodium berghei [20]) | also measured
Cc1c(Oc2cnc(C(=O)N3CC(C)(O)C3)cn2)ccc2c1B(O)OC2 | 100% | 100% | 100% | 100% | 100% | 100% | 100% | 100% | 100% | 0% | 1.9 to 1.92 mg/kg | 100% | 100% | 100% | 100% | 100% | 100% | 100% | 100% | 0% | survival at 100 mg/kg (Plasmodium berghei [21]): 60%; survival at 11 mg/kg (Plasmodium berghei [22]): 100%; survival at 11 mg/kg (Plasmodium berghei [23]): 100%; survival at 33 mg/kg (Plasmodium berghei [24]): 100%; survival at 0.1 mg/kg (Plasmodium berghei [25]): 0%; pIC50 (Plasmodium falciparum): 7.49; survival at 11 mg/kg (Plasmodium berghei [26]): 100%
CCC1(O)CN(C(=O)c2cnc(Oc3ccc4c(c3C)B(O)OC4)cn2)C1 | 100% | 100% | 100% | 100% | 80% | 100% | 100% | 20% | 100% | 0% | 4.8 mg/kg | 100% | 100% | 100% | 100% | 100% | 100% | 100% | 20% | 0% | survival at 100 mg/kg (Plasmodium berghei [21]): 0%; survival at 11 mg/kg (Plasmodium berghei [22]): 100%; survival at 11 mg/kg (Plasmodium berghei [23]): 100%; survival at 33 mg/kg (Plasmodium berghei [24]): 100%; survival at 0.1 mg/kg (Plasmodium berghei [25]): 0%; pIC50 (Plasmodium falciparum): 7.54; survival at 11 mg/kg (Plasmodium berghei [26]): 0%
